Screening data deposited in PubChem BioAssay by several laboratories.
Shown are actives, neighbours in structure and some others; about 2.3% of the full set was active somewhere.
Rpn11 block: Rpn11 (human) deubiquitinase inhibition; O00487; human 26S proteasome, Ub4-pepOG fluorescence polarization; 20S core pre-blocked with epoxomicin; calls only at 20 µM; 360,000 tested, 0.59% active; AID 588493;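 active = inhibition at 20 µM, scaled to each plate's controls, above about 33%, limit read from the data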
HNF4A DNA FP: change in binding of human HNF4 alpha to DNA. activity change, % at 10 µM. 360,000 tested, 0.3% active. P41235. HNF4a-FITC DNA binding, fluorescence polarization, 1 h; in the data active = activity change above about 30%, passing the limit was not always enough
Target sequence (P41235 whole entry, looked up): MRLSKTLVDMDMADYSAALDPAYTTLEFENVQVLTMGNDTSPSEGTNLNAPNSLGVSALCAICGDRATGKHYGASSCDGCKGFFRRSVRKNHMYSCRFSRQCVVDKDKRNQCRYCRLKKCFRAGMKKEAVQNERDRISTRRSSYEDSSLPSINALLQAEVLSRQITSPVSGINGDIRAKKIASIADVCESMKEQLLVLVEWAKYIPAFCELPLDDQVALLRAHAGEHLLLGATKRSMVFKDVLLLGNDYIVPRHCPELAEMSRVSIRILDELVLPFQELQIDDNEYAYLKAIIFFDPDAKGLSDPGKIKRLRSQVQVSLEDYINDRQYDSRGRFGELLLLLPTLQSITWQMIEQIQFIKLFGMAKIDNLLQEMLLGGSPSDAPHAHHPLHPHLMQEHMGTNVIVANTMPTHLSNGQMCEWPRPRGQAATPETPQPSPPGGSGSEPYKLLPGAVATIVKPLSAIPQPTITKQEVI
CRFR2-BP ag: agonists of human CRF-binding protein/CRF-R2 receptor complex | HEK293 CRF-R2/CRF-BP, calcium dye fluorescence (FLIPR); percent of saturating CRF peptide response | activation, % at 13.2 µM | 350,000 tested, 0.46% active;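 active = activation of at least 50%, plus an integration ratio under a set limit after plate pattern correction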;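 also: plate controls were neutral control wells without compound for no effect and CRF at EC100 for full effect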
CSN deneddyl inh: blocks human CSN-mediated cullin deneddylation | inhibition, % at 12.5 µM | 360,000 tested, 0.38% active | Q92905 | Purified CSN, SCF-Nedd8-OG deneddylation, fluorescence polarization;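 active = pattern-corrected inhibition above about 35%, with an unprinted fluorescence ratio check between 0.5 and 1.5, limit read from the data, passing the limit was not always enough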;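 also: 0% = enzyme with substrate and 100% = substrate without enzyme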
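Material: purified human Csn5 enzyme expressed in HEK293T cells / Medium: Tris buffer pH 7.5, NaCl, DTT, Tween-20, trehalose, ovalbumin / Compound dosing: 12.5 µM single point / Schedule: 90 min incubation of compound, enzyme and substrate at room temperature / Signal: fluorescence polarization of the substrate / Control set: no-enzyme wells high, enzyme-with-substrate wells low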
CRFR2-BP antag: blocks CRF-induced signaling of the CRF-BP/CRF-R2 complex; inhibition, % at 11.8 µM; HEK293 CRF-R2/CRF-BP, CRF-induced calcium fluorescence; 350,000 tested, 0.59% active;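 active = inhibition of the ligand-induced calcium signal above about 50% at the single tested concentration, limit read from the data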
TPT1 inh: blocks Candida albicans tRNA 2'-phosphotransferase; 300,000 tested, 0.81% active; AID 1962; recombinant caTPT1, FP RNA substrate dephosphorylation; inhibition, % at 5 µM;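 active = inhibition above the mean of all tested compounds plus 3 SD, set per screening campaign, cut at about 24% in these data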;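 also: plate controls were DMSO alone for no effect and ferristatin control at 100 nM for full effect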
caTPT1 confirm: TPT1 (C. albicans) inhibition, confirmation. shares compounds with TPT1 inh. recombinant caTPT1, fluorescence polarization, RNase T1 coupled. inhibition, % at 5 µM. 2,400 tested, 74% active;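 active = inhibition above the primary screen limit, the mean inhibition of all tested compounds plus 3 SD, cut at about 25% in these data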
RNase T1 counter: blocks Aspergillus oryzae RNase T1, a TPT1 counter-screen; shares compounds with TPT1 inh; 2,400 tested, 83% active; inhibition, % at 5 µM; AID 2153; RNase T1 cleavage, fluorescence polarization, 1536-well;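 active = inhibition above the solvent-only control well mean plus 3 SD, limit set per screening run, cut at about 23% in these data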;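 also: plate controls were DMSO wells with enzyme for no effect and wells without RNase T1 for full effect; inhibitors block cleavage so intact labeled substrate keeps polarization high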
Rpn11 confirm: Rpn11 inhibition confirmation, single concentration | shares compounds with Rpn11 block | purified human 26S proteasome, Ub4-pepOG fluorescence polarization; proteasome pretreated with epoxomicin | inhibition, % at 20 µM | 1,900 tested, 29% active | AID 602318
MMP-2 inh: MMP-2 (human) inhibition counter-screen | shares compounds with Rpn11 block | recombinant MMP-2, FRET peptide cleavage fluorescence | inhibition, % at 20 µM | 1,900 tested, 4% active;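 also: human MMP-2 activated beforehand with APMA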
Thrombin FP: blocks bovine thrombin, flagging nonselective RPN11 hits | shares compounds with Rpn11 block | bovine thrombin cleavage of Ub4-pepOG, fluorescence polarization | inhibition, % at 20 µM | 1,900 tested, 13% active;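 active = mean inhibition at least 40% at 20 µM, or signal 3 deviations below plate average, so some actives read negative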;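 also: plate controls were thrombin with DMSO for no effect and buffer wells lacking thrombin for full effect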
The depositor's hits bear a star; i = inactive; / = no result given; + = active, no number; ! = a repeat was not active. Rule as the data show it, unless noted: active = inhibition above about 40%; inactive = the rest.

SMILES	Rpn11 block	HNF4A DNA FP	CRFR2-BP ag	CSN deneddyl inh	CRFR2-BP antag	TPT1 inh	caTPT1 confirm	RNase T1 counter	Rpn11 confirm	MMP-2 inh	Thrombin FP
ClCC1NCC(c2ccccc2Cl)c2c1[nH]c1ccccc21 (stereo unspecified)	+	-14	-2	20	-20	89*	14	21	33	38	18
NC(=O)CC(NC(=O)Cc1ccc(Br)cc1)c1ccc(NCCc2ccc(F)cc2)c([N+](=O)[O-])c1 (stereo unspecified)	i	22	1	6	-2	11	/	/	/	/	/
OCCCNc1nc(-c2ccccc2)c2cc(Br)ccc2n1	i	1	9	-1	-25	3	/	/	/	/	/
CCOC(=O)NC(=O)/C(C#N)=C/c1ccc(N(C)C)cc1	+	56*	43	34	-35	99*	115*	125*	117*	-28	98*
CCOCCCn1c(=NC(C)=O)c(C#N)cc2c(=O)n3ccccc3nc21	i	-4	-2	-5	2	-3	/	/	/	/	/
Nc1ccc(/C=C/C(=O)c2ccco2)cc1	+	13	81*	17	-72	73*	81*	92*	77*	-31	67*
CC1CCCC(NC(=O)CN2C(=O)NC(Cc3c[nH]c4ccccc34)C2=O)C1C (stereo unspecified)	i	2	1	-3	-10	/	/	/	/	/	/
COc1cccc(-c2cn(C[C@H]3CC[C@@H]([C@@H]4CC[C@H](Cn5cc(-c6cccc(OC)c6)nn5)O4)O3)nn2)c1	i	-1	0	10	2	-2	/	/	/	/	/
Cc1ccc(CN2C(=O)CSCC2(C)C(=O)Nc2c(C)cccc2C)cc1 (stereo unspecified)	/	7	/	0	/	/	/	/	/	/	/
O=C(CCN1C(=O)/C(=C/c2cccs2)SC1=S)Nc1ccc(O)cc1	i	19	-1	19	-5	8	/	/	/	/	/
CCc1cc2c(SCc3nc4sc(C(C)=O)c(C)c4c(=O)[nH]3)ncnc2s1	+	35	4	17	13	37*	33*	50*	77*	55*	46*
Cc1ccc(N=C2NC(=O)/C(=C\c3ccc(C)s3)S2)cc1	i	16	3	9	-11	-1	/	/	/	/	/
COc1cc(/C=C(\C#N)c2nc(-c3cc4ccccc4oc3=O)cs2)ccc1O	+	41	6	28	-26	38*	52*	58*	19	36	-40
C=CCN=C1S/C(=C\c2ccc(N(C)C)cc2)C(=O)N1CC=C	+	36*	9	16	8	44*	50*	63*	19	-11	21
Cc1c(N=C/C=C2/N(C)c3ccccc3C2(C)C)c(=O)n(-c2ccccc2)n1C	+!	2	1	3	-21	42*	37*	48*	33	-8	30
Oc1ccc(C=NNc2ccccn2)c(O)c1	i	6	-1	-3	-26	/	/	/	/	/	/
CCOC(=O)c1c(CC(C)C)csc1/N=C/C1C(=O)CC(C)(C)CC1=O	+	-3	17	36*	-63	61*	12	15	8	10	-9
COc1cc(/C=C2\SC(=S)N(NS(=O)(=O)c3ccccc3)C2=O)ccc1O	+	30	27	31	-36	31*	34*	42*	50*	39	52*
CN1CCc2c(sc3c2C(=O)NC(c2cn(Cc4ccccc4)c4ccccc24)N3)C1 (stereo unspecified)	+	52*	17	26	-5	67*	75*	85*	59*	8	41*
